Assay results from different studies.
Protocols differ between the studies behind these lines.
MAP2K2: Dual specificity mitogen-activated protein kinase kinase 2 (MAP2K2, Homo sapiens, UniProt P36507)
PTGS1: Prostaglandin G/H synthase 1 (PTGS1, Ovis aries, UniProt P05979)
IPMK: Inositol polyphosphate multikinase (IPMK, Homo sapiens, UniProt Q8NFU5)
ALDH3A1: Aldehyde dehydrogenase, dimeric NADP-preferring (ALDH3A1, Homo sapiens, UniProt P30838)
rep papain-like protease: Replicase polyprotein 1ab, papain-like protease (rep, Porcine epidemic diarrhea virus, UniProt P0C6Y4)
rep main protease: Replicase polyprotein 1ab, main protease (rep, Porcine epidemic diarrhea virus, UniProt P0C6Y4)

Structure (SMILES) | target | observed | mode | method | IC50 [µM]
C=CC(=O)N1CCC(CNc2ncnc(N)c2-c2ccc(Oc3ccccc3)cc2)CC1 | MAP2K2 | enzyme activity | inhibitor | – | > 5
NS(=O)(=O)c1ccc(-n2nc(-c3nnc(S)o3)cc2-c2ccccc2)cc1 | PTGS1 | enzyme activity | inhibitor | – | 7.78
COc1cccc(CNc2nc(NC3CCN(C(=O)c4ccccc4)CC3)c3nc[nH]c3n2)c1 | IPMK | enzyme activity | inhibitor | – | 9
O=C(COC(=O)c1ccccc1Nc1cccc(C(F)(F)F)c1)Nc1ccc(F)cc1 | PTGS1 | enzyme activity | inhibitor | – | 151
COCCNc1nc(NCc2cccc(C(=O)Nc3ccc(OC)cc3)c2)nc2[nH]cnc12 | IPMK | enzyme activity | inhibitor | – | 63
Nc1nc2c(s1)C(c1ccccc1Cl)CC(=O)N2 (stereo not shown) | ALDH3A1 | enzyme activity | inhibitor | fluorescence | < 10
CC(=O)Oc1cccc(C(=O)NCc2cc(O)c(O)c(Br)c2)c1C | rep papain-like protease | enzyme activity | inhibitor | FRET | 2.76
COc1cc(C=NNC(=O)c2cc(-c3ccccc3)n(-c3ccc(S(N)(=O)=O)cc3)n2)cc(OC)c1OC | PTGS1 | enzyme activity | inhibitor | – | 7.21
CCC(C(=O)NCc1cc(O)c(O)c(Br)c1)c1ccccc1 (stereo not shown) | rep main protease | enzyme activity | inhibitor | FRET | 7.53
COc1ccc(N2CCN(Cc3cn4c(-c5ccc(Br)cc5)nnc4s3)CC2)cc1 | Aifm2 (Mus musculus, UniProt Q8BUE4, L360F) | enzyme activity | inhibitor | absorbance | ~0.518
O=C(NCc1cc(O)c(O)c(Br)c1)c1ccc(Cl)c(F)c1 | rep papain-like protease | enzyme activity | inhibitor | FRET | 7.22
COc1cc(NC(=O)c2cnn(-c3ccc([N+](=O)[O-])cc3)c2C(F)(F)F)cc(OC)c1 | PTGS1 | enzyme activity | inhibitor | – | 1.74
NC(N)=S | Urease (Canavalia ensiformis, UniProt P07374) | enzyme activity | inhibitor | – | 23.8
COc1cc(NC(=O)c2cnn(-c3ccc([N+](=O)[O-])cc3)c2C(F)(F)F)cc(OC)c1OC | PTGS1 | enzyme activity | inhibitor | – | 4.51
COc1cc(CNC(=O)c2ccccc2C)cc(Br)c1OC | rep main protease | enzyme activity | inhibitor | FRET | 6.79
NS(=O)(=O)c1ccc(-n2nc(C(=O)NN=Cc3cccnc3)cc2-c2ccccc2)cc1 | PTGS1 | enzyme activity | inhibitor | – | 8.94
COc1ccc(C(=O)NCc2cc(O)c(O)c(Br)c2)cc1 | rep papain-like protease | enzyme activity | inhibitor | FRET | 2.46
CC(C)N(CCC(=O)c1ccc2ccccc2c1)Cc1ccccc1 | ALDH3A1 | enzyme activity | inhibitor | fluorescence | < 10
CC(=NNC(=O)c1cc(-c2ccccc2)n(-c2ccc(S(N)(=O)=O)cc2)n1)c1ccc(Br)cc1 | PTGS1 | enzyme activity | inhibitor | – | 3.14
O=C(NCc1cc(O)c(O)c(Br)c1)c1nccs1 | rep papain-like protease | enzyme activity | inhibitor | FRET | 4.1
C=CC(=O)N1CCC([C@@H]2CCNc3c(C(N)=O)c(-c4ccc(Oc5ccccc5)cc4)nn32)CC1 | MAP2K2 | enzyme activity | inhibitor | – | 0.133
Cc1ccc(S(=O)(=O)NNc2ccc([N+](=O)[O-])cc2[N+](=O)[O-])cc1 | PTGS1 | enzyme activity | inhibitor | – | 194
CN1CCC(CNc2ccc3ncc(-c4cccc(OC(F)(F)F)c4)n3n2)CC1 | D(1A) dopamine receptor (DRD1, Homo sapiens, UniProt P21728) | cAMP | antagonist | – | 6.66
O=C(NCc1cc(O)c(O)c(Br)c1)c1ccccc1 | rep papain-like protease | enzyme activity | inhibitor | FRET | 12.7
NS(=O)(=O)c1ccc(-n2nc(C(=O)NN=Cc3ccc(O)cc3)cc2-c2ccccc2)cc1 | PTGS1 | enzyme activity | inhibitor | – | 3.84
O=C1NC(=O)c2c1c(-c1ccccc1Cl)cc1[nH]c3ccc(O)cc3c21 | Serine/threonine-protein kinase WNK3 (WNK3, Homo sapiens, UniProt Q9BYP7) | enzyme activity | inhibitor | – | 1.49
COc1ccc(C(=O)NCc2cc(Br)c(OC)c(OC)c2)cc1 | rep main protease | enzyme activity | inhibitor | FRET | 5.19
NS(=O)(=O)c1ccc(-n2nc(C(=O)NN3C(=O)CCC3=O)cc2-c2ccccc2)cc1 | PTGS1 | enzyme activity | inhibitor | – | 7.57
